Screening results as filed in PubChem.
Hck Nef HTS – blocks Nef-activated human Hck kinase; P08631; Recombinant Hck-YEEI plus Nef, Z-Lyte FRET kinase assay; inhibition, % at 20 µM; 0.68% of 220,000 active; AID 463187;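 active means Hck-Nef kinase inhibition above about 50%, limit read from the data; inactive means inhibition below that limit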
Runt-CBFb FRET – inhibitors of human RUNX1 Runt domain binding to CBFb. Q01196+Q13951. Cerulean-Runt/Venus-CBFb FRET ratio 530/480, 1 h. inhibition, % at 20 µM. 0.46% of 220,000 active;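 active means inhibition over about 50% at 20 µM in the single-dose screen, limit read from the data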
Target sequence (Q01196 whole entry, looked up, the tested form may be a part): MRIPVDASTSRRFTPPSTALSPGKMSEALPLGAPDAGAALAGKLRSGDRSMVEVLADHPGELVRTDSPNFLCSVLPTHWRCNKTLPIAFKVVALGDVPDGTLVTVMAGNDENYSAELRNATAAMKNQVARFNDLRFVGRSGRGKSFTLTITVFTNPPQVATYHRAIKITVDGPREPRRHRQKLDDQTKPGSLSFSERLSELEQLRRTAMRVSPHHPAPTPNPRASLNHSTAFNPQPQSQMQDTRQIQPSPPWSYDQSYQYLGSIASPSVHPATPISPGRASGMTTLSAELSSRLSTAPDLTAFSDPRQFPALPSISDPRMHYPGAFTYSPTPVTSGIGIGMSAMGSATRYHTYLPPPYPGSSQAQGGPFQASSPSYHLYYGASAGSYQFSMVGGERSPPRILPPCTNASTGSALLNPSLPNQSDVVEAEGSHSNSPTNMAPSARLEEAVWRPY
Target sequence (Q13951 whole entry, looked up, the tested form may be a part): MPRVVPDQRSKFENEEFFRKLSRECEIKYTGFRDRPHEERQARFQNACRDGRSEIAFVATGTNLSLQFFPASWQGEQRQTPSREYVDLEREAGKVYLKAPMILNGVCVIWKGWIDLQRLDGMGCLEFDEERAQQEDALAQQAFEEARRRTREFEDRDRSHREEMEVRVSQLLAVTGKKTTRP
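System: Cerulean-labeled Runt domain protein | Quantity: 100 nM of each labeled protein | Schedule: 1 h compound exposure, room temperature | Detection: Fluorescence energy transfer, 422 nm excitation, 530/480 nm emission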
p97 ATPase inh – human p97 ATPase inhibition; P55072; recombinant p97 ATPase, Kinase-Glo ATP luminescence, 3 h; inhibition, % at 8 µM; 0.42% of 220,000 active; AID 1481; in the data active means inhibition above about 15%
TbHK1 inh – blocks Trypanosoma brucei hexokinase 1 activity; recombinant TbHK1, G6PDH-coupled NADH A340; inhibition, % at 10 µM; 0.11% of 220,000 active; AID 1430;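 active means inhibition of 50% or more in the single-dose primary screen; inactive means inhibition below 50%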
RanGTP-Imp inh – inhibitors of RanGTP-importin-beta interaction, primary screen, biochemical, FRET, CFP-Ran, YFP-importin-beta, homogeneous. cell-free CFP-Ran/YFP-importin-beta FRET ratio. inhibition, % (test concentration not listed). 1.1% of 300,000 active;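 active means more than half of the replicate wells show a fall in the fluorescence ratio signal beyond about 16%, limit read from the data, passing the limit was not always enough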
Runt-SMMHC FRET – inhibitors of human RUNX1 Runt domain binding to CBFb-SMMHC; Cerulean-Runt/Venus-CBFb-SMMHC FRET ratio 530/480, 1 h; inhibition, % at 20 µM; 0.74% of 220,000 active; AID 1434; Q01196+Q13951;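 active means mean inhibition across duplicate retests at 20 µM reaching about 50%, limit read from the data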;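 further: inhibitors lower the FRET ratio by blocking Runt binding to CBFb-SMMHC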
YIC FRET counter – counter-screen YIC FRET for RanGTP-importin-beta inhibitors | shares compounds with RanGTP-Imp inh | Purified YIC probe, intramolecular FRET ratio YFP/CFP | IC50, µM | 40% of 1,000 active | AID 435026;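 active means fitted half-maximal inhibitory concentration no more than tenfold above the top dose tested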
Each line names hits and unclear results; the compound was inactive in the other large screens (follow-up assays come after a bar, where shown). Most compounds without a hit are left out; they make up all but 2.1% or so of the library.

CN(C)CCCN(C(=O)c1ccc(Br)s1)c1nc2cc3c(cc2s1)OCCO3	RanGTP-Imp inh 22 (no result: Hck Nef HTS, Runt-CBFb FRET, p97 ATPase inh, TbHK1 inh, Runt-SMMHC FRET) | YIC FRET counter inactive
COc1cccc(NC(=O)CCC(=O)Nc2ccc3nc(N4CCOCC4)cc(C)c3c2)c1	none (no result: Hck Nef HTS, Runt-CBFb FRET, p97 ATPase inh, TbHK1 inh, Runt-SMMHC FRET)
CCOC(=O)CNc1ncc([N+](=O)[O-])cc1C#N	RanGTP-Imp inh 20 | YIC FRET counter inactive
O=C(Nc1oc2ccc(Cl)cc2c(=O)c1-c1ccc(F)cc1)c1ccco1	none (no result: Hck Nef HTS, Runt-CBFb FRET, p97 ATPase inh, TbHK1 inh, Runt-SMMHC FRET)
CCCCN(C(=O)COC(=O)CSc1ccc([N+](=O)[O-])cc1)c1c(N)n(CCC)c(=O)[nH]c1=O	none (no result: Hck Nef HTS, Runt-CBFb FRET, p97 ATPase inh, TbHK1 inh, Runt-SMMHC FRET)
CN1CCCN(C(=O)Cc2c(Cl)cccc2Cl)c2nc3ccccc3nc21	RanGTP-Imp inh 22, Runt-SMMHC FRET 54 | YIC FRET counter 28
Cc1cccc(N(CC(=O)NC2CCCCC2)C(=O)CCCC(=O)Nc2ccccn2)c1C	none (no result: Hck Nef HTS, Runt-CBFb FRET, p97 ATPase inh, TbHK1 inh, Runt-SMMHC FRET)
CN(C)/N=C/c1c(O)ccc2ccccc12	none
N#CC1=C(N)OC2=C(CCc3ccccc32)C1c1ccccc1 (configuration not stated)	RanGTP-Imp inh 18 | YIC FRET counter inactive
COCCSc1ccccc1C(=O)N1CCN(Cc2ccccc2)CC1	none
CCOc1ccc(C(=O)NCC(c2ccco2)N2CCOCC2)cc1 (configuration not stated)	none (no result: Hck Nef HTS, Runt-CBFb FRET, p97 ATPase inh, TbHK1 inh, Runt-SMMHC FRET)
CCS(=O)(=O)c1ccc(S(=O)(=O)CC)s1	RanGTP-Imp inh 36 | YIC FRET counter inactive
O=C(CN1CCN(S(=O)(=O)c2ccccc2F)CC1)NC1CCCC1	none
COC(=O)Cc1c(C)c2ccc(O)c(CNCc3ccc(OC)c(OC)c3)c2oc1=O	RanGTP-Imp inh 33 (no result: Hck Nef HTS, Runt-CBFb FRET, p97 ATPase inh, TbHK1 inh, Runt-SMMHC FRET) | YIC FRET counter 7.3
Cc1cccc(OCCSc2nc3ccccc3n2CC(=O)O)c1	none (no result: Hck Nef HTS, Runt-CBFb FRET, p97 ATPase inh, TbHK1 inh, Runt-SMMHC FRET)
Cc1ccc(CNC(=O)CNC(=O)[C@@H]2Cc3ccccc3CN2C(=O)OC(C)(C)C)cc1	none (no result: Hck Nef HTS, Runt-CBFb FRET, p97 ATPase inh, TbHK1 inh, Runt-SMMHC FRET)
O=C1CC(/C=C/c2ccco2)=Nc2ccccc2N1	RanGTP-Imp inh 24 | YIC FRET counter inactive
Cc1sc(NC(=O)C2CSC3(C)CCC(=O)N23)nc1-c1ccccc1 (configuration not stated)	none (no result: Hck Nef HTS, Runt-CBFb FRET, p97 ATPase inh, TbHK1 inh, Runt-SMMHC FRET)
O=C(CN1C2CCCC1CC(NC(=O)c1ccco1)C2)Nc1ccccc1C(F)(F)F (configuration not stated)	RanGTP-Imp inh 17 | YIC FRET counter inactive
O=C(Nc1c(C(=O)N2CCOCC2)cnn1-c1ccccc1)c1ccc(F)cc1	none (no result: Hck Nef HTS, Runt-CBFb FRET, p97 ATPase inh, TbHK1 inh, Runt-SMMHC FRET)
C=CCNc1sc(C(=O)c2ccc(Br)s2)c(N)c1C#N	RanGTP-Imp inh 19 | YIC FRET counter 5.6
O=C(O)C1CCCCC1C(=O)NCCc1ccccc1 (configuration not stated)	none
CCOC(=O)/C(=N\Nc1ccc(C(C)=O)cc1)c1csc(Nc2ccccc2)n1	RanGTP-Imp inh 18 | YIC FRET counter inactive
CCCCc1cc(=O)oc2c(C)c(OCC(=O)NCc3ccccn3)ccc12	RanGTP-Imp inh 31 (no result: Hck Nef HTS, Runt-CBFb FRET, p97 ATPase inh, TbHK1 inh, Runt-SMMHC FRET) | YIC FRET counter inactive
CCCCCNC(=O)C(C#N)c1nc2ccccc2nc1N1CC(C)OC(C)C1 (configuration not stated)	none (no result: Runt-CBFb FRET, RanGTP-Imp inh, Runt-SMMHC FRET)
O=C(COC(=O)CSCC(=O)N1CCCCC1)Nc1ccc(Cl)cc1	RanGTP-Imp inh 28 | YIC FRET counter inactive
CCCN(CCC)C(=O)c1oc2ccccc2c1NC(=O)Cc1cccc(OC)c1	none (no result: Hck Nef HTS, Runt-CBFb FRET, p97 ATPase inh, TbHK1 inh, Runt-SMMHC FRET)
CC(=O)Nc1cc(C(=O)N(C)Cc2ccco2)ccc1Sc1ccc(Cl)cc1	RanGTP-Imp inh 18 | YIC FRET counter inactive
Cc1ccc(/C=C/C(=O)Nc2cccc3ncccc23)o1	RanGTP-Imp inh 17 | YIC FRET counter inactive
Cc1ccc(NC(=O)Cn2nc(C(F)(F)F)c3c2CCC3)cc1	RanGTP-Imp inh 22 | YIC FRET counter inactive
Cn1c(=O)[nH]c(=O)c2c1nc(NC1CCCC1)n2Cc1ccccc1	none (no result: Hck Nef HTS, Runt-CBFb FRET, p97 ATPase inh, TbHK1 inh, Runt-SMMHC FRET)
CCOC(=O)N1CCN(c2cc(=O)n(-c3ccccc3C)c(=O)[nH]2)CC1	RanGTP-Imp inh 36 | YIC FRET counter inactive
